Results as given in ChEMBL document CHEMBL4014347, “Targeting Mycolic Acid Transport by Indole-2-carboxamides for the Treatment of Mycobacterium abscessus Infections” (J Med Chem, 2017).
Activity calls are given as the source filed them.

Columns and labels:
[1] = test system: Mycobacteroides abscessus; assay: Antibacterial activity against Mycobacterium abscessus CIP_PIPD1 harboring MAB_4508 g925c/A309P mutant after 3 to 5 days by two fold serial dilution method; format: functional
Method in brief: (§1)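 Broth microdilution in cation-adjusted Mueller−Hinton broth per CLSI; inoculum 5 × 10^6 CFU/mL of exponential-phase bacteria; two-fold serial dilutions, solvent-only wells as control; 30 °C for 3−5 days; MIC read visually and confirmed by absorbance at 560 nm; triplicate on three independent occasions.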

[2] = Antibacterial activity against non CF patient derived Mycobacterium abscessus subsp. bolletii isolate 19 rough variant after 3 to 5 days by two fold serial dilution method; format: functional; details: Mycobacteroides abscessus; method in brief: as §1
[3] = test system: Mycobacteroides abscessus; assay: Antibacterial activity against Mycobacterium abscessus CIP_OK4-10 harboring MAB_4508 g925c/A309P mutant after 3 to 5 days by two fold serial dilution method; format: functional; method in brief: as §1
[4] = Antibacterial activity against CF patient derived Mycobacterium abscessus subsp. bolletii isolate 108 rough variant after 3 to 5 days by two fold serial dilution method; format: functional; details: Mycobacteroides abscessus; method in brief: as §1
[5] = test system: Mycobacteroides abscessus; assay: Antibacterial activity against CF patient derived Mycobacterium abscessus subsp. massiliense isolate 107 smooth variant after 3 to 5 days by two fold serial dilution method; format: functional; method in brief: as §1
[6] = test system: Mycobacteroides abscessus; assay: Antibacterial activity against non CF patient derived Mycobacterium abscessus subsp. abscessus isolate 2587 smooth variant after 3 to 5 days by two fold serial dilution method; format: functional; method in brief: as §1
[7] = test system: Mycobacteroides abscessus; assay: Antibacterial activity against non CF patient derived Mycobacterium abscessus subsp. abscessus isolate CIP104536 smooth variant after 3 to 5 days by two fold serial dilution method; format: functional; method in brief: as §1
[8] = test system: Mycobacteroides abscessus; assay: Antibacterial activity against CF patient derived Mycobacterium abscessus subsp. abscessus smooth variant after 3 to 5 days by two fold serial dilution method; format: functional; method in brief: as §1
[9] = test system: Mycobacteroides abscessus; assay: Antibacterial activity against non CF patient derived Mycobacterium abscessus subsp. abscessus isolate CIP104536 rough variant after 3 to 5 days by two fold serial dilution method; format: functional; method in brief: as §1
[10] = test system: Mycobacteroides abscessus; assay: Antibacterial activity against Mycobacterium abscessus CIP104536 after 3 to 5 days by two fold serial dilution method; format: functional
Method in brief: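 Broth microdilution per CLSI in cation-adjusted Mueller–Hinton broth; exponential-phase inoculum 5 × 10^6 CFU/mL; two-fold serial dilutions from highest concentration, solvent wells as control; 30 °C for 3−5 days; MIC read visually and confirmed by absorbance at 560 nm; triplicate on three independent occasions.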

[11] = test system: Mycobacteroides abscessus; assay: Antibacterial activity against CF patient derived Mycobacterium abscessus subsp. massiliense isolate 100 smooth variant after 3 to 5 days by two fold serial dilution method; format: functional; method in brief: as §1
[12] = test system: Mycobacteroides abscessus; assay: Antibacterial activity against Addison's disease patient derived Mycobacterium abscessus subsp. massiliense isolate CIP108297 smooth variant after 3 to 5 days by two fold serial dilution method; format: functional; method in brief: as §1
[13] = test system: Mycobacteroides abscessus; assay: Antibacterial activity against CF patient derived Mycobacterium abscessus subsp. abscessus isolate 2069 smooth variant after 3 to 5 days by two fold serial dilution method; format: functional; method in brief: as §1
[14] = test system: Mycobacteroides abscessus; assay: Antibacterial activity against Addison's disease patient derived Mycobacterium abscessus subsp. massiliense isolate CIP108297 rough variant after 3 to 5 days by two fold serial dilution method; format: functional; method in brief: as §1
[15] = test system: Mycobacteroides abscessus; assay: Antibacterial activity against CF patient derived Mycobacterium abscessus subsp. massiliense isolate 111 smooth variant after 3 to 5 days by two fold serial dilution method; format: functional; method in brief: as §1
[16] = test system: Mycobacteroides abscessus; assay: Antibacterial activity against CF patient derived Mycobacterium abscessus subsp. abscessus rough variant after 3 to 5 days by two fold serial dilution method; format: functional; method in brief: as §1
[17] = test system: Mycobacteroides abscessus; assay: Antibacterial activity against CF patient derived Mycobacterium abscessus subsp. abscessus isolate 2524 rough variant after 3 to 5 days by two fold serial dilution method; format: functional; method in brief: as §1
[18] = test system: Mycobacteroides abscessus; assay: Antibacterial activity against CF patient derived Mycobacterium abscessus subsp. abscessus isolate 2648 rough variant after 3 to 5 days by two fold serial dilution method; format: functional; method in brief: as §1
[19] = Antibacterial activity against Mycobacterium abscessus subsp. bolletii isolate CIP108541 smooth variant after 3 to 5 days by two fold serial dilution method; format: functional; details: Mycobacteroides abscessus; method in brief: as §1
[20] = Antibacterial activity against CF patient derived Mycobacterium abscessus subsp. bolletii isolate 116 smooth variant after 3 to 5 days by two fold serial dilution method; format: functional; details: Mycobacteroides abscessus; method in brief: as §1
[21] = test system: Mycobacteroides abscessus; assay: Antibacterial activity against CF patient derived Mycobacterium abscessus subsp. massiliense isolate 122 smooth variant after 3 to 5 days by two fold serial dilution method; format: functional; method in brief: as §1
[22] = test system: Mycobacterium tuberculosis; assay: Antibacterial activity against Mycobacterium tuberculosis by AlamarBlue assay; format: functional
[23] = Antibacterial activity against CF patient derived Mycobacterium abscessus subsp. bolletii isolate 97 smooth variant after 3 to 5 days by two fold serial dilution method; format: functional; details: Mycobacteroides abscessus; method in brief: as §1
[24] = test system: Mycobacteroides abscessus; assay: Antibacterial activity against Mycobacterium abscessus CIP104536 smooth variant assessed as reduction in viable colony forming unit at […] after 4 days by time-kill assay; format: functional
[25] = test system: Mycobacteroides abscessus; assay: Antibacterial activity against CF patient derived Mycobacterium abscessus subsp. massiliense isolate 210 rough variant after 3 to 5 days by two fold serial dilution method; format: functional; method in brief: as §1
[26] = test system: Mycobacteroides abscessus; assay: Antibacterial activity against CF patient derived Mycobacterium abscessus subsp. massiliense isolate 185 smooth variant after 3 to 5 days by two fold serial dilution method; format: functional; method in brief: as §1
[27] = test system: Mycobacteroides abscessus; assay: Antibacterial activity against Mycobacterium abscessus CIP104536 smooth variant harboring pMV261 MAB_4508_A309P mutant at 0.5 to 1 ug/ml after 3 days; format: functional
Method in brief: (§2)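 M. abscessus overexpressing wild-type or A309P MAB_4508 from pMV261 plated on 7H10 agar with 10% OADC containing drug; plates incubated at 30 °C for 3 days before growth inspection.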

[28] = test system: Mycobacteroides abscessus; assay: Antibacterial activity against CF patient derived Mycobacterium abscessus subsp. massiliense isolate 212 smooth variant after 3 to 5 days by two fold serial dilution method; format: functional; method in brief: as §1
[29] = test system: Mycobacteroides abscessus; assay: Antibacterial activity against CF patient derived Mycobacterium abscessus subsp. abscessus isolate 1298 smooth variant after 3 to 5 days by two fold serial dilution method; format: functional; method in brief: as §1
[30] = test system: Mycobacteroides abscessus; assay: Antibacterial activity against non CF patient derived Mycobacterium abscessus subsp. abscessus isolate 3022 rough variant after 3 to 5 days by two fold serial dilution method; format: functional; method in brief: as §1
[31] = test system: Mycobacteroides abscessus; assay: Antibacterial activity against Mycobacterium abscessus CIP104536 smooth variant harboring pMV261 MAB_4508 wild type at 0.5 to 1 ug/ml after 3 days; format: functional; method in brief: as §2
[32] = test system: Mycobacteroides abscessus; assay: Antibacterial activity against CF patient derived Mycobacterium abscessus subsp. abscessus isolate 3321 smooth variant after 3 to 5 days by two fold serial dilution method; format: functional; method in brief: as §1
[33] = Selectivity index, ratio of IC50 for African green monkey Vero cells to MIC for Mycobacterium abscessus CIP104536; format: toxicity; details: read-out: Selectivity Index
[34] = test system: Mycobacteroides abscessus; assay: Antibacterial activity against CF patient derived Mycobacterium abscessus subsp. massiliense isolate 140 smooth variant after 3 to 5 days by two fold serial dilution method; format: functional; method in brief: as §1
[35] = Antibacterial activity against CF patient derived Mycobacterium abscessus subsp. bolletii isolate 114 smooth variant after 3 to 5 days by two fold serial dilution method; format: functional; details: Mycobacteroides abscessus; method in brief: as §1
[36] = test system: Mycobacterium tuberculosis; assay: Inhibition of C-terminal His-tagged Mycobacterium tuberculosis Ag85C expressed in Escherichia coli C41 (DE3) at 2.5 to 50 uM after 1 hr by resorufin butyrate-based fluorescence assay
Method in brief: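 Purified Ag85C mycolyltransferase activity measured with the fluorescent probe resorufin butyrate; compounds tested at 2.5 to 50 μM.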

[37] = Antibacterial activity against non CF patient derived Mycobacterium abscessus subsp. bolletii isolate 17 smooth variant after 3 to 5 days by two fold serial dilution method; format: functional; details: Mycobacteroides abscessus; method in brief: as §1
[38] = Antibacterial activity against CF patient derived Mycobacterium abscessus subsp. bolletii isolate 112 rough variant after 3 to 5 days by two fold serial dilution method; format: functional; details: Mycobacteroides abscessus; method in brief: as §1
[39] = test system: Mycobacteroides abscessus; assay: Inhibition of MmpL3 in Mycobacterium abscessus CIP104536 smooth variant assessed as reduction in trehalose dimycolate synthesis up to 6.2 ug/ml preincubated for 1 hr followed by [14C]acetic acid addition measured after 2 hrs by TLC based autoradiography analysis
Method in brief: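 Exponential cultures in 7H9 with OADC exposed to increasing drug concentrations for 1 h at 37 °C with agitation, then labelled with 1 μCi/mL [14C]acetate (56 mCi/mmol) for 2 h; apolar lipids (TMM, TDM) run on TLC in chloroform/methanol/water 40:8:1; MAME and arabinogalactan-bound mycolates in petroleum ether/acetone 95:5; autoradiography.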

[40] = test system: Mycobacteroides abscessus; assay: Antibacterial activity against CF patient derived Mycobacterium abscessus subsp. massiliense isolate 120 smooth variant after 3 to 5 days by two fold serial dilution method; format: functional; method in brief: as §1
[41] = test system: Vero; assay: Cytotoxicity against African green monkey Vero cells; format: cell-based; details: Chlorocebus sabaeus
[42] = Selectivity index, ratio of IC50 for African green monkey Vero cells to MIC=<90 for Mycobacterium tuberculosis; format: toxicity; details: read-out: Selectivity Index
[43] = test system: Mycobacteroides abscessus; assay: Antibacterial activity against Mycobacterium abscessus CIP104536 smooth variant assessed as reduction in viable colony forming unit at 8 ug/ml after 4 days by time-kill assay; format: functional
Method in brief: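 Set up as microdilution MIC plates in cation-adjusted Mueller−Hinton broth with smooth CIP 104536; serial dilutions plated after 0, 24, 48, 72 and 96 h of drug exposure; CFU counted after 4 days at 30 °C; mean of triplicate log10 values, representative of three independent experiments.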

[44] = test system: Mycobacteroides abscessus; assay: Antibacterial activity against Mycobacterium abscessus CIP104536 smooth variant expressing tdTomato infected in PMA activated THP-1 macrophages assessed as protection against […] infection after 4 days post treatment by microscopic method; format: functional
Method in brief: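 THP-1 macrophages, PMA-differentiated, infected with tdTomato-expressing M. abscessus, amikacin-treated and drug-exposed as in the CFU assay; at 96 h, bacteria-containing macrophages counted under fluorescence microscopy (4297 total cells) to give percentage of infected cells.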

[45] = test system: Mycobacteroides abscessus; assay: Antibacterial activity against Mycobacterium abscessus CIP104536 smooth variant infected in PMA activated THP-1 macrophages assessed as reduction in viable colony forming unit at 96 ug/ml measured upto 4 days post treatment by fluorescence microscopic method; format: functional
Method in brief: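 THP-1 cells in RPMI with 10% FBS, differentiated with 20 ng/mL PMA for 48 h at 37 °C; infected at MOI 1:2 for 2 h under 5% CO2; washed, 200 μg/mL amikacin for 1 h, washed; drug medium renewed daily; lysed in 1% Triton X100 at 0, 48, 96 h and plated for CFU; triplicates, two independent experiments.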

O=C(NC1CCCCCC1)c1cc2ccc(Br)cc2[nH]1
32 µg/mL: MIC [1] | MIC [3]
0.0625 µg/mL: MIC [9] | MIC [38]
0.0313 µg/mL: MIC=<90 [22]
active: Activity [24] | Activity [31] | inhibition [39] Dose-dependent effect
0.125 µg/mL: MIC [2] | MIC [7] | MIC [8] | MIC [10] | MIC [11] | MIC [13] | MIC [14] | MIC [15] | MIC [16] | MIC [17] | MIC [18] | MIC [19] | MIC [21] | MIC [25] | MIC [26] | MIC [28] | MIC [29] | MIC [30] | MIC [32] | MIC [34] | MIC [35] | MIC [37] | MIC [40]
≥ 64 µg/mL: IC50 [41]
≥ 512: selectivity ratio [33]
≥ 2050: selectivity ratio [42]
0.25 µg/mL: MIC [5] | MIC [6] | MIC [12] | MIC [23]
1 µg/mL: MIC [20]
0.5 µg/mL: MIC [4]
inactive: Activity [27] | inhibition [36]

C[C@@H](O)[C@H]1C(=O)N2C(C(=O)O)=C(SCCNC=N)C[C@H]12
active: Activity [43] | Activity [44] | Activity [45]

Cc1ccccc1CN1CCC(O)(c2ccc(Cl)c(C(F)(F)F)c2)CC1
0.125 µg/mL: MIC [7]
8 µg/mL: MIC [1] | MIC [3]
